# Assay results from ChEMBL document CHEMBL1138555, “N-acylated and N,N'-diacylated imidazolidine-2-thione derivatives and N,N'-diacylated tetrahydropyrimidine-2(1H)-thione analogues: synthesis and antiproliferative activity” (Eur J Med Chem, 2009).
# Columns and labels:
# NCI-H522 = test: Growth inhibition of human NCI-H522 cells after 48 hrs by sulforhodamine B assay; assay type: functional; settings: NCI-H522, 48 h
# Method in brief: (§1)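 NCI screen panel. Five 10-fold concentrations from 10^-4 to 10^-8 M. Exposure for the last 48 h of a 72 h incubation. Growth estimated by sulforhodamine B protein assay. GI50 is the concentration giving 50% growth inhibition. Where that level was not reached or was exceeded, the value is given as above or below the highest or lowest concentration tested.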
# OVCAR-8 = test: Growth inhibition of human OVCAR8 cells after 48 hrs by sulforhodamine B assay; assay type: functional; settings: OVCAR-8, 48 h; method in brief: as §1
# MDA-MB-435 = test: Growth inhibition of human MDA-MB-435 cells after 48 hrs by sulforhodamine B assay; assay type: functional; settings: MDA-MB-435, 48 h; method in brief: as §1
# CCRF-CEM = test: Growth inhibition of human CCRF-CEM cells after 48 hrs by sulforhodamine B assay; assay type: functional; method in brief: as §1
# NCI-H460 = test: Growth inhibition of human NCI-H460 cells after 48 hrs by sulforhodamine B assay; assay type: functional; settings: NCI-H460, 48 h; method in brief: as §1
# HOP-92 = test: Growth inhibition of human HOP92 cells after 48 hrs by sulforhodamine B assay; assay type: functional; settings: HOP-92, 48 h; method in brief: as §1
# MCF7 = test: Growth inhibition of human MCF7 cells after 48 hrs by sulforhodamine B assay; assay type: functional; settings: MCF7, 48 h; method in brief: as §1
# LOX IMVI = test: Growth inhibition of human LOXIMVI cells after 48 hrs by sulforhodamine B assay; assay type: functional; method in brief: as §1
# K562 = test: Growth inhibition of human K562 cells after 48 hrs by sulforhodamine B assay; assay type: functional; settings: K562, 48 h; method in brief: as §1
# NCI-H322M = test: Growth inhibition of human NCI-H322M cells after 48 hrs by sulforhodamine B assay; assay type: functional; method in brief: as §1
# T47D = test: Growth inhibition of human T47D cells after 48 hrs by sulforhodamine B assay; assay type: functional
# Method in brief: (§2)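 NCI in vitro panel screen. Compounds tested at five 10-fold dilutions, 10^-4 to 10^-8 M. Cells in 96-well plates were exposed for the last 48 h of a 72 h incubation. Viability/growth was read by sulforhodamine B protein assay. GI50 is the concentration giving 50% growth inhibition. Values beyond the tested range are reported as greater or less than the maximum or minimum concentration.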
# MOLT-4 = test: Growth inhibition of human MOLT4 cells after 48 hrs by sulforhodamine B assay; assay type: functional; settings: MOLT-4, 48 h; method in brief: as §1
# HL-60(TB) = test: Growth inhibition of human HL-60(TB) cells after 48 hrs by sulforhodamine B assay; assay type: functional; settings: HL-60, 48 h
# Method in brief: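 NCI 60-cell-line screen protocol: cells exposed to compound at five 10-fold dilutions from 10^-4 to 10^-8 M for the last 48 h of a 72 h incubation. Sulforhodamine B protein assay estimated viability/growth. GI50 (50% growth inhibition) derived; where not reached or exceeded, reported as greater or less than the highest or lowest concentration tested.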
# 786-0 = test: Growth inhibition of human 786-0 cells after 48 hrs by sulforhodamine B assay; assay type: functional; settings: 786-0, 48 h; method in brief: as §1
# SK-MEL-2 = test: Growth inhibition of human SK-MEL-2 cells after 48 hrs by sulforhodamine B assay; assay type: functional; settings: SK-MEL-2, 48 h; method in brief: as §1
# HT-29 = test: Growth inhibition of human HT-29 cells after 48 hrs by sulforhodamine B assay; assay type: functional; settings: HT-29, 48 h; method in brief: as §1
# HOP-62 = test: Growth inhibition of human HOP62 cells after 48 hrs by sulforhodamine B assay; assay type: functional; settings: HOP-62, 48 h; method in brief: as §1
# MT4 = test: Antiproliferative activity against human MT4 cells assessed as reduction of growth by MTT assay; assay type: functional, cell-based
# Method in brief: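 MT-4 lymphoblastoid T cells (ATCC) in RPMI 1640 with 10% FCS, penicillin/streptomycin, checked for mycoplasma. 1 × 10⁴ mock-infected cells per well with serial dilutions from a 100 mM DMSO stock. Incubated 4 days at 37 °C, viable cells counted by MTT. IC50 versus untreated controls by linear regression. Mean of three separate experiments.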
# SN12C = test: Growth inhibition of human SN12C cells after 48 hrs by sulforhodamine B assay; assay type: functional; method in brief: as §2
# M14 = test: Growth inhibition of human M14 cells after 48 hrs by sulforhodamine B assay; assay type: functional; settings: M14, 48 h; method in brief: as §1
# OVCAR-3 = test: Growth inhibition of human OVCAR-3 cells after 48 hrs by sulforhodamine B assay; assay type: functional; settings: OVCAR-3, 48 h; method in brief: as §1
# OVCAR-4 = test: Growth inhibition of human OVCAR4 cells after 48 hrs by sulforhodamine B assay; assay type: functional; settings: OVCAR-4, 48 h; method in brief: as §1
# HCT-116 = test: Growth inhibition of human HCT116 cells after 48 hrs by sulforhodamine B assay; assay type: functional; settings: HCT-116, 48 h; method in brief: as §1
# SK-MEL-28 = test: Growth inhibition of human SK-MEL-28 cells after 48 hrs by sulforhodamine B assay; assay type: functional; settings: SK-MEL-28, 48 h; method in brief: as §1
# IGROV-1 = test: Growth inhibition of human IGROV1 cells after 48 hrs by sulforhodamine B assay; assay type: functional; settings: IGROV-1, 48 h; method in brief: as §1
# Malme-3M = test: Growth inhibition of human MALME-3M cells after 48 hrs by sulforhodamine B assay; assay type: functional; method in brief: as §1
# BT-549 = test: Growth inhibition of human BT549 cells after 48 hrs by sulforhodamine B assay; assay type: functional; settings: BT-549, 48 h; method in brief: as §1
# U-251 = test: Growth inhibition of human U251 cells after 48 hrs by sulforhodamine B assay; assay type: functional; settings: U-251, 48 h; method in brief: as §2
# SW-620 = test: Growth inhibition of human SW620 cells after 48 hrs by sulforhodamine B assay; assay type: functional; settings: SW-620, 48 h; method in brief: as §2
# CAKI-1 = test: Growth inhibition of human Caki1 cells after 48 hrs by sulforhodamine B assay; assay type: functional; settings: CAKI-1, 48 h; method in brief: as §1
# MDA-MB-231 = test: Growth inhibition of human MDA-MB-231 cells after 48 hrs by sulforhodamine B assay; assay type: functional; settings: MDA-MB-231, 48 h; method in brief: as §1
# NCI-H23 = test: Growth inhibition of human NCI-H23 cells after 48 hrs by sulforhodamine B assay; assay type: functional; settings: NCI-H23, 48 h; method in brief: as §1
# SK-OV-3 = test: Growth inhibition of human SKOV3 cells after 48 hrs by sulforhodamine B assay; assay type: functional; settings: SK-OV-3, 48 h; method in brief: as §1
# DU-145 = test: Growth inhibition of human DU145 cells after 48 hrs by sulforhodamine B assay; assay type: functional; settings: DU-145, 48 h; method in brief: as §1
# SF-539 = test: Growth inhibition of human SF539 cells after 48 hrs by sulforhodamine B assay; assay type: functional; settings: SF-539, 48 h; method in brief: as §1
# RXF 393 = test: Growth inhibition of human RXF393 cells after 48 hrs by sulforhodamine B assay; assay type: functional; settings: RXF 393, 48 h; method in brief: as §1
# SNB-75 = test: Growth inhibition of human SNB75 cells after 48 hrs by sulforhodamine B assay; assay type: functional; settings: SNB-75, 48 h; method in brief: as §2
# UO-31 = test: Growth inhibition of human UO31 cells after 48 hrs by sulforhodamine B assay; assay type: functional; settings: UO-31, 48 h; method in brief: as §2
# COLO 205 = test: Growth inhibition of human COLO205 cells after 48 hrs by sulforhodamine B assay; assay type: functional; settings: COLO 205, 48 h; method in brief: as §1
# SF-295 = test: Growth inhibition of human SF295 cells after 48 hrs by sulforhodamine B assay; assay type: functional; settings: SF-295, 48 h; method in brief: as §1
# [1] = Growth inhibition of human […] cells after 48 hrs by sulforhodamine B assay; assay type: functional; method in brief: as §1
# SR = test: Growth inhibition of human SR cells after 48 hrs by sulforhodamine B assay; assay type: functional; method in brief: as §2
# A549 = test: Growth inhibition of human A549 cells after 48 hrs by sulforhodamine B assay; assay type: functional; settings: A549, 48 h; method in brief: as §1
# SF-268 = test: Growth inhibition of human SF268 cells after 48 hrs by sulforhodamine B assay; assay type: functional; settings: SF-268, 48 h; method in brief: as §1
# HCT-15 = test: Growth inhibition of human HCT15 cells after 48 hrs by sulforhodamine B assay; assay type: functional; settings: HCT-15, 48 h; method in brief: as §1
# PC-3 = test: Growth inhibition of human PC3 cells after 48 hrs by sulforhodamine B assay; assay type: functional; settings: PC-3, 48 h; method in brief: as §1
# SK-MEL-5 = test: Growth inhibition of human SK-MEL-5 cells after 48 hrs by sulforhodamine B assay; assay type: functional; settings: SK-MEL-5, 48 h; method in brief: as §1
# KM12 = test: Growth inhibition of human KM12 cells after 48 hrs by sulforhodamine B assay; assay type: functional; settings: KM12, 48 h; method in brief: as §1
# EKVX = test: Growth inhibition of human EKVX cells after 48 hrs by sulforhodamine B assay; assay type: functional; method in brief: as §1
# SNB-19 = test: Growth inhibition of human SNB19 cells after 48 hrs by sulforhodamine B assay; assay type: functional; settings: SNB-19, 48 h; method in brief: as §2
# UACC-62 = test: Growth inhibition of human UACC62 cells after 48 hrs by sulforhodamine B assay; assay type: functional; settings: UACC-62, 48 h; method in brief: as §2
# TK-10 = test: Growth inhibition of human TK10 cells after 48 hrs by sulforhodamine B assay; assay type: functional; settings: TK-10, 48 h; method in brief: as §2
# ACHN = test: Growth inhibition of human ACHN cells after 48 hrs by sulforhodamine B assay; assay type: functional; method in brief: as §1
smiles,measurement,setting,value
N#C/C(=C\N1CCN(C(=O)c2ccco2)C1=S)C(=O)c1ccccc1,GI50,NCI-H522,3.7 µM
same,GI50,OVCAR-8,25.4 µM
same,GI50,MDA-MB-435,11 µM
same,GI50,CCRF-CEM,41.9 µM
same,GI50,NCI-H460,9.5 µM
same,GI50,HOP-92,26.9 µM
same,GI50,MCF7,4.5 µM
same,GI50,LOX IMVI,17.9 µM
same,GI50,K562,5.5 µM
same,GI50,NCI-H322M,23.4 µM
same,GI50,T47D,7.2 µM
same,GI50,MOLT-4,43.7 µM
same,GI50,HL-60(TB),31.5 µM
same,GI50,786-0,16.1 µM
same,GI50,SK-MEL-2,3.7 µM
same,GI50,HT-29,30.5 µM
same,GI50,HOP-62,22 µM
same,IC50,MT4,3000 nM
same,GI50,SN12C,8.6 µM
same,GI50,M14,14.9 µM
same,GI50,OVCAR-3,18.2 µM
same,GI50,OVCAR-4,29.8 µM
same,GI50,HCT-116,9.1 µM
same,GI50,SK-MEL-28,28 µM
same,GI50,IGROV-1,19.4 µM
same,GI50,Malme-3M,30.7 µM
same,GI50,BT-549,7.8 µM
same,GI50,U-251,17 µM
same,GI50,SW-620,5.9 µM
same,GI50,CAKI-1,12.5 µM
same,GI50,MDA-MB-231,13.7 µM
same,GI50,NCI-H23,15.2 µM
same,GI50,SK-OV-3,37.4 µM
same,GI50,DU-145,5 µM
same,GI50,SF-539,2200 nM
same,GI50,RXF 393,4.1 µM
same,GI50,SNB-75,68.2 µM
same,GI50,UO-31,10.2 µM
same,GI50,COLO 205,23.2 µM
same,GI50,SF-295,43.6 µM
same,GI50,[1],5.6 µM
same,GI50,SR,2800 nM
same,GI50,A549,22 µM
same,GI50,SF-268,31.2 µM
same,GI50,HCT-15,5.7 µM
same,GI50,PC-3,31.7 µM
same,GI50,SK-MEL-5,8.3 µM
same,GI50,KM12,6.5 µM
same,GI50,EKVX,17.8 µM
same,GI50,SNB-19,39.7 µM
same,GI50,UACC-62,12.9 µM
same,GI50,TK-10,10.5 µM
same,GI50,ACHN,16.6 µM
